Tests used:
[1] = molecular target: T1, Hydroxycarboxylic acid receptor 2 (Homo sapiens, UniProt Q8TDS4); assay: Agonist activity at recombinant human HCA2 receptor expressed in Flp-IN HEK cells assessed as reduction in forskolin-stimulated cAMP accumulation measured after 30 mins relative to control; format: functional, cell-based
How it was run: (§1)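 Flp-In-293 cells stably expressing recombinant human HCA2, 12,000 cells/well, treated with compounds plus 3 µM forskolin for 30 min in PBS containing 0.5 mM IBMX, without BSA. Read-out is reduction of forskolin-stimulated cAMP, reported as EC50 and as maximal inhibition (%). Mean ± SD of at least three experiments, each in duplicate.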

[2] = molecular target: T1, Hydroxycarboxylic acid receptor 2; assay: Displacement of [5,6-3H]-nicotinic acid from recombinant human HCA2 receptor expressed in Flp-IN HEK cell membranes after 2 hrs by microbeta counting method
How it was run: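 Membranes from human HCA2-expressing Flp-In-293 cells were prepared by acoustic disruption in TE buffer (pH 7.6) and centrifugation at 21,000g. They were used at 25 µg/well in 50 mM Tris-HCl, 1 mM MgCl2, 0.02% CHAPS, pH 7.6, without BSA. Competition with 20 nM [5,6-3H]-nicotinic acid ran 2 h at room temperature, followed by GF/B filtration and scintillation counting. Duplicates, repeated three times.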

[3] = molecular target: T1, Hydroxycarboxylic acid receptor 2; assay: Agonist activity at recombinant human HCA2 receptor expressed in Flp-IN HEK cells assessed as reduction in forskolin-stimulated cAMP accumulation measured after 30 mins; format: functional, cell-based; how it was run: as §1

T1 sequence (Q8TDS4 whole entry): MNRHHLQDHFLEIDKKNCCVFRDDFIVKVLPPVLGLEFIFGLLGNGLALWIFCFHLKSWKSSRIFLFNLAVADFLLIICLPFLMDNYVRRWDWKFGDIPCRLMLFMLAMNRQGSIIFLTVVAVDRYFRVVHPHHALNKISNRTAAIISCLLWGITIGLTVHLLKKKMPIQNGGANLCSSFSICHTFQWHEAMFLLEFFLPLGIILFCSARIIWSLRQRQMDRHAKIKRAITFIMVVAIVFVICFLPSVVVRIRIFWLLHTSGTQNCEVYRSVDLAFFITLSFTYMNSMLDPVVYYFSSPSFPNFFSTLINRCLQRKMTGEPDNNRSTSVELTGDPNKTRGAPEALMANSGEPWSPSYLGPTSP

| Structure (SMILES) | Emax [1] | IC50 [2] | EC50 [3] |
| --- | --- | --- | --- |
| O=C(/C=C/C#Cc1ccccc1O)NC1=C(C(=O)O)CCCC1 | 78% | 0.037 µM | 0.25 µM |
| O=C(CCC#Cc1ccc(C(=O)O)cc1)NC1=C(C(=O)O)CCCC1 | 74% | 3.62 µM | 5.61 µM |
| O=C(/C=C/C#Cc1cccc(O)c1)NC1=C(C(=O)O)CCCC1 | 92% | 0.383 µM | 0.39 µM |
| O=C(CCC#Cc1ccc(O)cc1F)NC1=C(C(=O)O)CCCC1 | 93% | 0.028 µM | 0.08 µM |
| O=C(CCc1ccc(-c2cccc(O)c2)cc1)NC1=C(C(=O)O)CCCC1 | 96% | 0.032 µM | 0.23 µM |
| O=C(/C=C/C#Cc1ccccc1Cl)NC1=C(C(=O)O)CCCC1 | 88% | 0.088 µM | 0.27 µM |
| O=C(CCC#Cc1ccc(O)cn1)NC1=C(C(=O)O)CCCC1 | 91% | 0.665 µM | 3.37 µM |
| O=C(CCC#Cc1ccc(O)cc1Cl)NC1=C(C(=O)O)CCCC1 | 94% | 0.076 µM | 0.09 µM |
| O=C(/C=C/C#Cc1ccc(O)cc1)NC1=C(C(=O)O)CCCC1 | 97% | 0.025 µM | 0.13 µM |
| O=C(CCc1ccc(-c2ccccc2O)cc1)NC1=C(C(=O)O)CCCC1 | 90% | 0.04 µM | 0.41 µM |
| O=C(/C=C/C#Cc1ccccc1)NC1=C(C(=O)O)CCCC1 | 79% | 0.327 µM | 1.01 µM |
| O=C(CCC#Cc1ccccc1O)NC1=C(C(=O)O)CCCC1 | 93% | 0.229 µM | 0.72 µM |
| O=C(CCc1ccc(-c2ccccc2F)cc1)NC1=C(C(=O)O)CCCC1 | 97% | 0.282 µM | 0.19 µM |
| O=C(CCC#Cc1ccc(O)cc1)NC1=C(C(=O)O)CCCC1 | 91% | 0.013 µM | 0.16 µM |
| O=C(CCc1ccc(-c2ccc(O)cc2F)cc1)NC1=C(C(=O)O)CCCC1 | 99% | 0.058 µM | 0.26 µM |
| O=C(/C=C/C#Cc1ccccc1F)NC1=C(C(=O)O)CCCC1 | 84% | 0.016 µM | 0.45 µM |
| O=C(/C=C/CCc1ccccc1)NC1=C(C(=O)O)CCCC1 | 70% | 2.83 µM | 19.6 µM |
| O=C(CCc1ccc(-c2ccc(O)cc2)cc1)NC1=C(C(=O)O)CCCC1 | 92% | 0.021 µM | 0.07 µM |
| O=C(CCC#Cc1ccccc1F)NC1=C(C(=O)O)CCCC1 | 90% | 0.067 µM | 0.36 µM |
| O=C(CCC#Cc1cccc(O)c1)NC1=C(C(=O)O)CCCC1 | 89% | 0.138 µM | 2.98 µM |
| O=C(/C=C/C#Cc1ccc(O)cc1F)NC1=C(C(=O)O)CCCC1 | 96% | 0.331 µM | 0.11 µM |
| O=C(CCC#Cc1ccccc1Cl)NC1=C(C(=O)O)CCCC1 | 95% | 0.056 µM | 0.19 µM |
| O=C(CCc1ccc(-c2ccccc2Cl)cc1)NC1=C(C(=O)O)CCCC1 | 92% | 0.075 µM | 0.13 µM |
| O=C(CCC#Cc1ccc(F)cc1)NC1=C(C(=O)O)CCCC1 | 99% | 0.291 µM | 0.63 µM |

Reference: ChEMBL document CHEMBL4052730, “Synthesis and evaluation of (E)-2-(5-phenylpent-2-en-4-ynamido)cyclohex-1-ene-1-carboxylate derivatives as HCA2 receptor agonists” (Bioorg Med Chem, 2017)
